Results reported in article PMC4802972 (Biochimica et biophysica acta, 2014).
Where two headings read alike, the source gives them in different places.

Legend:
BstA [1] = biological target: T1, BstA (Staphylococcus aureus, UniProt A0A0H2XDW9); experiment: Saturation kinetics of BstA; format: biochemical; details: for kcat: pH 7.0, BSH and mBCl at 37°C with 220 nM BstA, CDNB at 23°C with 2.8 μM BstA
S. aureus FosB = details: read-out: Km of FosB for BSH; cited from earlier work
S. aureus BstA [2] = format: biochemical, Staphylococcus aureus; details: for reduction of enzymatic rate compared to untreated +BstA reaction / reaction rate of +BstA reaction after treatment: 1 mM phenanthroline, 220 nM BstA; for reaction rate of +BstA reaction after treatment: 50 μM BSH, 23°C
[3] = cited from earlier work
S. aureus BstA [4] = experiment: Direct BstA reactions; format: biochemical, Staphylococcus aureus; details: for BstA dependence of reaction with BSH: with and without BstA
Summary of the method: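 Purified His6-tag-cleaved S. aureus BstA, expressed in E. coli C41 (DE3). Cerulenin and BSH, 500 μM each, reacted with and without 220 nM BstA. Samples diluted 5-fold into 10 mM methanesulfonic acid, concentrated, then run on C18 reverse-phase HPLC at 0.4 mL/min with a 0–70% B gradient over 40 min (A 0.05% TFA-water, B 60% acetonitrile-water). Detection at 220 nm.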

[5] = Direct non-enzymatic reaction with BSH
S. aureus MW2 = details: cited from earlier work
BstA [6] = biological target: T1, BstA; experiment: Inhibition constants of carboxamido-1,3,4-oxadiazole kinase inhibitors; format: biochemical
[7] = + 220 nM BstA, 50 μM thiol, 50 μM mBCl, pH 7.0
[8] = − BstA, 50 μM thiol, 50 μM mBCl, pH 7.0

Cc1c(C)n2c(CCl)c(C)c(=O)n2c1=O [mBCl, monochlorobimane]
Km below the Km of CDNB (BstA [1]; mBCl vs CDNB): over 10 fold | kcat (BstA [1]): 0.30 ± 0.02 s⁻¹

N[C@@H](CS)C(=O)N[C@H]1[C@@H](O[C@@H](CC(=O)O)C(=O)O)O[C@H](CO)[C@@H](O)[C@@H]1O [BSH, bacillithiol]
Km (S. aureus FosB): 4.2 ± 0.7 mM | Specific Activity + BstA (S. aureus BstA [2]; [7]): 152 ± 8 nmol/min/mg | Specific Activity − BstA (S. aureus BstA [2]; [8]): 8.4 ± 0.3 nmol/min/mg | thiol pKa [3]: 7.46 | Km of BstA for BSH lower than that of S. aureus FosB (BstA [1]; BstA vs FosB): 260 fold | kcat (BstA [1]): 0.21 ± 0.01 s⁻¹

C=C(CC)C(=O)c1ccc(OCC(=O)O)c(Cl)c1Cl [etacrynic acid]
BstA dependence of reaction with BSH (S. aureus BstA [4]): BstA-independent

C/C=C/C/C=C/CCC(=O)[C@H]1O[C@H]1C(N)=O [cerulenin]
non-enzymatic rate of adduct formation with BSH ([5]; 500 μM cerulenin, 500 μM BSH, −BstA): 170 nmol/min/mg | adduct formation rate with BSH, +BstA (S. aureus BstA [4]; 500 μM cerulenin, 500 μM BSH, 220 nM BstA): 300 nmol/min/mg | BstA catalyzed reaction rate (S. aureus BstA [4]; cerulenin with BSH, net enzymatic rate): 130 nmol/min/mg | BstA dependence of reaction with BSH (S. aureus BstA [4]): weak substrate

N[C@@H](CS)C(=O)O [Cysteine, cysteine]
Specific Activity + BstA (S. aureus BstA [2]; [7]): 8.3 ± 0.5 nmol/min/mg | Specific Activity − BstA (S. aureus BstA [2]; [8]): 6.7 ± 0.3 nmol/min/mg

CCCCCC(O)/C=C/C=O (centres unmarked) [4-hydroxynonenal]
BstA dependence of reaction with BSH (S. aureus BstA [4]): BstA-independent

CC(=O)N[C@@H](CS)C(=O)N[C@H]1[C@@H](OC2[C@H](O)[C@H](O)C(O)[C@H](O)[C@H]2O)O[C@H](CO)[C@@H](O)[C@@H]1O (some centres unmarked) [Mycothiol, mycothiol]
Specific Activity + BstA (S. aureus BstA [2]; [7]): 3.3 ± 0.1 nmol/min/mg | Specific Activity − BstA (S. aureus BstA [2]; [8]): 3.0 ± 0.1 nmol/min/mg

OO [hydrogen peroxide]
increase of bstA expression (S. aureus MW2): 3 fold | upregulation of brxB ortholog (S. aureus MW2): 6 fold | upregulation of glxA ortholog (S. aureus MW2): 2 fold

c1cnc2c(c1)ccc1ncccc12 [1,7-phenanthroline]
reduction of enzymatic rate compared to untreated +BstA reaction (S. aureus BstA [2]): 27% | reaction rate of +BstA reaction after treatment (S. aureus BstA [2]; 50 μM mBCl): 105 nmol/min/mg

N[C@@H](CCC(=O)N[C@@H](CS)C(=O)NCC(=O)O)C(=O)O [Glutathione, glutathione]
Specific Activity + BstA (S. aureus BstA [2]; pH 7): 3.9 ± 0.1 nmol/min/mg | Specific Activity − BstA (S. aureus BstA [2]; pH 7): 4.4 ± 0.4 nmol/min/mg

CO[C@H]1/C=C/O[C@@]2(C)Oc3c(C)c(O)c4c(c3C2=O)C(=O)C=C(NC(=O)/C(C)=C\C=C\[C@H](C)[C@H](O)[C@@H](C)[C@@H](O)[C@@H](C)[C@H](OC(C)=O)[C@@H]1C)C4=O [rifamycin S]
rate of direct reaction with BSH ([5]; 50 μM each, pH 7.0 and pH 6.0, BstA-independent): > 35 µM/min | BstA dependence of reaction with BSH (S. aureus BstA [4]): BstA-independent

O=C(O)CN(CCN(CC(=O)O)CC(=O)O)CC(=O)O [EDTA, ethylenediaminetetraacetic acid]
effect on BstA activity (S. aureus BstA [2]): abolished activity

OCl [hypochlorous acid]
increase of bstA expression (S. aureus MW2): 2 fold | upregulation of brxB ortholog (S. aureus MW2): 2 fold | upregulation of glxA ortholog (S. aureus MW2): 3 fold

O=[N+]([O-])c1ccc(Cl)c([N+](=O)[O-])c1 [CDNB, 1-chloro-2,4-dinitrobenzene]
catalytic efficiency below that of mBCl (BstA [1]; CDNB vs mBCl): 8 fold | kcat (BstA [1]): 0.22 ± 0.02 s⁻¹

CC(C)(COP(=O)(O)OP(=O)(O)OC[C@H]1O[C@@H](n2cnc3c(N)ncnc32)[C@H](O)[C@@H]1OP(=O)(O)O)[C@@H](O)C(=O)NCCC(=O)NCCS [Coenzyme A, coenzyme A]
Specific Activity + BstA (S. aureus BstA [2]; [7]): 1.4 ± 0.1 nmol/min/mg | Specific Activity − BstA (S. aureus BstA [2]; [8]): 1.2 ± 0.1 nmol/min/mg | thiol pKa [3]: 9.6

O=C(Nc1nnc(-c2ccc(F)cc2)o1)c1ccc(Br)s1 [compound 3, 5-bromo-N-[5-(4-fluorophenyl)-1,3,4-oxadiazol-2-yl]thiophene-2-carboxamide]
Ki (BstA [6]): ~3 µM | inhibition of BstA in concentration dependent inhibitor studies (BstA [6]; 5 μM inhibitor): effective inhibitor

C[S+]([O-])CCCCN=C=S (centres unmarked) [sulforaphane]
BstA dependence of reaction with BSH (S. aureus BstA [4]): BstA-independent

c1cnc2c(c1)ccc1cccnc12 [1,10-phenanthroline]
reduction of enzymatic rate compared to untreated +BstA reaction (S. aureus BstA [2]): > 99% | reaction rate of +BstA reaction after treatment (S. aureus BstA [2]; 50 μM mBCl): 12.5 ± 0.7 nmol/min/mg
